# Laboratory results reported in ChEMBL document CHEMBL1128592, “Phenethylthiazolethiourea (PETT) compounds, a new class of HIV-1 reverse transcriptase inhibitors. 1. Synthesis and basic structure-activity relationship studies of PETT analogs” (J Med Chem, 1995).
# Legend:
# [1] = target: Human immunodeficiency virus type 1 reverse transcriptase (Human immunodeficiency virus 1) (UniProt Q72547); test: Concentration which reduced the cytopathic effect of HIV-1 in MT-4 infected cells; assay type: functional, cell-based
# In short: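 MT4 cells at 2 × 10⁵ cells/mL in RPMI 1640 with 10% FCS, penicillin and streptomycin (2 × 10⁴ cells/well). Compounds added from DMSO stocks diluted in medium (final DMSO ≤1%), then HIV-1 IIIB at 10 TCID₅₀/well. After 6 days in CO₂, surviving cells read by XTT. ED₅₀ is the concentration reducing virus cytopathic effect, mean of at least two experiments.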
# [2] = Concentration which reduced the viability of the uninfected MT-4 cells to 50% compared to untreated control cells; conditions: MT4
# [3] = target: Human immunodeficiency virus type 1 reverse transcriptase (Human immunodeficiency virus 1, UniProt Q72547); test: Inhibition of HIV-1 reverse transcriptase using rCdG as template and dGTP as substrate
SMILES,ED50 [1] [µM],CD50 [2] [µM],IC50 [3] [nM]
N#Cc1csc(NC(=S)NCCc2c(F)cccc2F)n1,0.03,10,6
S=C(NCCc1cccc(Oc2ccccc2)c1)Nc1nccs1,2.8,14,1100
Fc1ccccc1CCNC(=S)Nc1nccs1,0.1,75,60
CCCc1csc(NC(=S)NCCc2ccccc2)n1,1.6,> 330,350
S=C(NCCCc1ccccc1)Nc1nccs1,> 10,> 360,4500
S=C(NCCc1ccccc1)Nc1ncccc1Br,> 10,297,> 10000
CC(C)=CCN1Cc2cc(Cl)cc3[nH]c(=S)n(c23)C[C@@H]1C,0.25,–,200
Cc1ccc(NC(=S)NCCc2ccccc2)nc1,0.15,–,30
CC(CNC(=S)Nc1nccs1)c1ccccc1 (stereo not drawn),–,–,450
Cc1ccnc2c1NC(=O)c1cccnc1N2C1CC1,0.15,–,–
Fc1cccc(F)c1CC/N=C(\S)Nc1ccc(Br)cn1,0.01,67,–
CC(C)Oc1cccc(CCNC(=S)Nc2nccs2)c1,0.4,16,400
S=C(NCCc1cccnc1)Nc1nccs1,6.4,83,> 10000
CCc1cc(NCc2nc3c(Cl)ccc(Cl)c3o2)c(O)nc1C [L-697661],0.065,114,100
CN(CCc1ccccc1)/C(S)=N\c1nccs1,> 10,29,> 10000
S=C(NCCc1ccccn1)Nc1nccs1,1.3,76,200
COc1ccc(Br)cc1CCNC(=S)Nc1nccs1,0.05,94,30
O=[N+]([O-])c1ccccc1CCNC(=S)Nc1nccs1,1.1,123,150
Fc1ccc(CCNC(=S)Nc2nccs2)cc1,3.3,78,1000
COc1ccccc1CCNC(=S)Nc1nccs1,0.4,102,40
CCc1csc(NC(=S)NCCc2c(F)cccc2F)n1,0.08,> 305,5.5
S=C(NCCc1ccccc1)Nc1nc2ccccc2s1,1.1,–,200
Fc1cccc(CCNC(=S)Nc2nccs2)c1,0.25,78,150

SMILES,ED50 [1] [µM],CD50 [2] [µM],IC50 [3] [nM]
Oc1ccccc1CCNC(=S)Nc1nccs1,4,100,1100
CN(/C(S)=N/CCc1ccccc1)c1nccs1,10,65,1500
CCCCCCOc1cccc(CC/N=C(\S)Nc2nccs2)c1,> 10,8,> 10000
S=C(NCc1ccccc1)Nc1nccs1,> 10,120,1200
[N-]=[N+]=Nc1ccccc1CC/N=C(\S)Nc1nccs1,0.1,92,–
CCOc1cccc(F)c1CCNC(=S)Nc1nccs1,0.2,37,10
COc1ccc(OC)c(CCNC(=S)Nc2nccs2)c1,0.4,86,200
COc1ccc(CCNC(=S)Nc2nccs2)cc1,5.5,68,350
Fc1cccc(F)c1CCNC(=S)Nc1ccc(Br)cn1,–,–,1
S=C(NCCc1ccccc1)Nc1nncs1,5.3,–,1900
COc1cccc(CCNC(=S)Nc2nccs2)c1,0.6,143,150
S=C(NCCc1ccncc1)Nc1nccs1,> 10,113,> 10000
CC(Cc1ccccc1)/N=C(\S)Nc1nccs1 (stereo not drawn),> 10,87,> 10000
Cn1cccc1CC/N=C(\S)Nc1nccs1,> 10,143,1900
Cc1csc(NC(=S)NCCc2ccccc2)n1,0.4,> 360,100
O=C(NCCc1ccccc1)Nc1nccs1,> 10,113,> 10000
COc1cccc(OC)c1CCNC(=S)Nc1nccs1,0.09,37,90
CC(C)c1csc(NC(=S)NCCc2ccccc2)n1,1.3,> 330,200
S=C(NCCc1ccccc1)Nc1ccc(Br)cn1,0.05,–,15
S=C(NCCc1ccccc1)Nc1nccs1,1.3,–,900
S=C(NCCc1ccccc1)Nc1ccccn1,0.2,–,20
CCCCc1csc(NC(=S)NCCc2ccccc2)n1,1.3,313,2500
CCOc1cccc(F)c1CCNC(=S)Nc1ccc(C)cn1,0.2,60,4.5

SMILES,ED50 [1] [µM],CD50 [2] [µM],IC50 [3] [nM]
S=C(NCCc1ccccc1)Nc1cc[nH]n1,> 10,122,> 10000
S=C(NCCc1ccccn1)Nc1ccc(Br)cn1,0.02,–,–
S=C(NCCc1ccco1)Nc1nccs1,5.2,89,650
S=C(NCCc1ccccc1)Nc1ncc(Cl)s1,2.7,15,2400
N#Cc1csc(NC(=S)NCCc2ccccc2)n1,0.2,–,200
CC(C/N=C(\S)Nc1nccs1)c1ccccc1 (stereo not drawn),1.2,108,–
S=C(NCCc1ccccc1Cl)Nc1nccs1,0.4,100,600
Fc1cccc(F)c1CCNC(=S)Nc1nccs1,0.02,33,10
CCc1csc(NC(=S)NCCc2ccccc2)n1,0.7,> 340,600
COc1cccc(F)c1CCNC(=S)Nc1nccs1,0.3,51,10
Fc1cccc(Cl)c1CCNC(=S)Nc1nccs1,0.05,111,6
[N-]=[N+]=Nc1ccccc1CCNC(=S)Nc1nccs1,–,–,30
Cc1cn([C@H]2C[C@H](N=[N+]=[N-])[C@@H](CO)O2)c(=O)[nH]c1=O,0.007,–,–
O=C(O)c1csc(/N=C(\S)NCCc2ccccc2)n1,> 10,> 325,> 10000
Cc1ccc(NC(=S)NCCc2ccccn2)nc1,0.3,73,50
CCOC(=O)c1csc(NC(=S)NCCc2ccccc2)n1,0.5,60,200
CCCOc1cccc(CCNC(=S)Nc2nccs2)c1,2.2,75,200
FC(F)(F)c1csc(NC(=S)NCCc2ccccc2)n1,0.5,9,550
S=C(NCCc1ccccc1)Nc1cnccn1,> 10,> 390,3900
CCOc1cccc(CCNC(=S)Nc2nccs2)c1,0.15,91,60
Cc1ccccc1CCNC(=S)Nc1nccs1,0.95,72,80
